Key:
Type in all cases: cell-based
Raji [1] = assay: Inhibition of TPA-induced EBV-early antigen activation in human Raji cells assessed as EA activation at 1000 molar ratio after 48 hrs relative to TPA; conditions: human gammaherpesvirus 4
Procedure, shortened: (§1)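 EBV early antigen activation was induced in Raji cells with TPA (32 pmol) and n-butyrate. Test substance was dosed as a molar ratio to TPA in 0.25% phosphate buffer (pH 7.2) for 48 h. Activation is expressed as % of the TPA-only positive control (=100), reported as mean ± SD.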

Raji [2] = assay: Inhibition of TPA-induced EBV-early antigen activation in human Raji cells assessed as EA activation at 100 molar ratio after 48 hrs relative to TPA; conditions: human gammaherpesvirus 4; procedure, shortened: as §1
[3] = Cytotoxicity against human Raji cells assessed as cell viability at 1000 molar ratio after 48 hrs by trypan blue assay; conditions: read-out: Activity
Procedure, shortened: (§2)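 Raji cells were treated together with TPA (32 pmol), n-butyrate and test substance in 0.25% phosphate buffer solution (pH 7.2). Dose is expressed as molar ratio to TPA. After 48 h, cells were stained with Trypan Blue and surviving cells were counted to give viability %.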

[4] = Cytotoxicity against human Raji cells assessed as cell viability at 100 molar ratio after 48 hrs by trypan blue assay; conditions: read-out: Activity; procedure, shortened: as §2
Raji [5] = assay: Inhibition of TPA-induced EBV-early antigen activation in human Raji cells assessed as EA activation at 500 molar ratio after 48 hrs relative to TPA; conditions: human gammaherpesvirus 4; procedure, shortened: as §1
Raji [6] = assay: Inhibition of TPA-induced EBV-early antigen activation in human Raji cells assessed as EA activation at 10 molar ratio after 48 hrs relative to TPA; conditions: human gammaherpesvirus 4; procedure, shortened: as §1

Row | SMILES | EA activation (% of TPA-only control) (Raji [1]) [%] | EA activation relative to TPA control (Raji [2]) [%] | viability at 48 h, 1000 molar ratio [3] [%] | viability at 48 h, 100 molar ratio [4] [%] | EA activation (% of TPA control) (Raji [5]) [%] | EBV-EA activation (% of TPA control) (Raji [6]) [%]
1 | CC1=C(/C=C/C(C)=C/C=C/C(C)=C/C(=O)O)C(C)(C)CCC1 [TRETINOIN] | 30 | 67 | 10 | 40 |  | 
2 | O=C(O)C1=CO[C@@H](O[C@@H]2O[C@H](CO)[C@@H](O)[C@H](O)[C@H]2O)[C@@H]2C(CO)=CC[C@H]12 [GENIPOSIDIC ACID] | 34.8 | 91.8 | 80 |  | 80.5 | 100
3 | COC(=O)C1=CO[C@@H](O)[C@@H]2C(CO)=CC[C@H]12 [GENIPIN] | 11.5 | 64.2 | 80 |  | 44.2 | 100
4 | COC(=O)C1=CO[C@@H](O[C@@H]2O[C@H](CO)[C@@H](O)[C@H](O)[C@H]2O)[C@H]2[C@@H]1C=C[C@@]2(O)CO [GARDENOSIDE] | 92.6 | 100 | 80 |  | 100 | 100
5 | O=CC1=CO[C@@H](O[C@@H]2O[C@H](CO)[C@@H](O)[C@H](O)[C@H]2O)[C@@H]2C(CO)=CC[C@H]12 [TARENNOSIDE] | 30.5 | 88.1 | 80 |  | 72.8 | 100
6 | COC(=O)C1=CO[C@@H](O[C@@H]2O[C@H](CO)[C@@H](O)[C@H](O)[C@H]2O)[C@@H]2C(CO)=CC[C@H]12 [GENIPOSIDE] | 62.4 | 100 | 80 |  | 91 | 100

From ChEMBL document CHEMBL1150208, “Production of anti-tumor-promoting iridoid glucosides in Genipa americana and its cell cultures” (J Nat Prod, 1991)
